Results published in ChEMBL document CHEMBL4392864, “Diketopiperazine-Type Alkaloids from a Deep-Sea-Derived Aspergillus puniceus Fungus and Their Effects on Liver X Receptor α” (J Nat Prod, 2019).
Active and inactive are the calls of the source. The rule behind the calls is not given here.

Assays:
[1] = biological target: L-lactate dehydrogenase A chain (Homo sapiens) (UniProt P00338); test: Inhibition of recombinant human LDHA expressed in Escherichia coli […] preincubated for 15 mins followed by substrate addition and measured after 60 mins
Pyricularia oryzae = test: Antifungal activity against Pyricularia oryzae HNM 1003 assessed as growth inhibition at 0.6 mM measured after 48 hrs by microbroth dilution method; format: functional; conditions: HNM 1003, 48 h, read-out: GI
[2] = biological target: T1, Oxysterols receptor LXR-alpha (Homo sapiens, UniProt Q13133); test: Transactivation of recombinant GAL4-fused human LXRalpha LBD (163 to 447 residues) expressed in human L02 cells measured after 24 hrs by luciferase reporter gene assay; format: cell-based
T1 sequence (Q13133 whole entry): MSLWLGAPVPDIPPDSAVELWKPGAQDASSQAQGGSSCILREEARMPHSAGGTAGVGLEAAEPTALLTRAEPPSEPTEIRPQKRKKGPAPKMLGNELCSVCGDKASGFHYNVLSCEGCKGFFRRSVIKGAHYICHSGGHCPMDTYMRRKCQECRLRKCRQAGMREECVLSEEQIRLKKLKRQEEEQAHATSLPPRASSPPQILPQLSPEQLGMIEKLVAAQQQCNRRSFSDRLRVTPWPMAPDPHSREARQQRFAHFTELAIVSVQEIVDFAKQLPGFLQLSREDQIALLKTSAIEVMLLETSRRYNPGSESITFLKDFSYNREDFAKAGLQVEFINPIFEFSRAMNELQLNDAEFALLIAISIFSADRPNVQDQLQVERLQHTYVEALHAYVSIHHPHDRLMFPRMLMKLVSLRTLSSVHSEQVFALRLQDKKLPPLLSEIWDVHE

[3] = system: Colletotrichum gloeosporioides; test: Antifungal activity against Colletotrichum gloeosporioides HNM 1003 assessed as growth inhibition at 0.6 mM measured after 48 hrs by microbroth dilution method; format: functional; conditions: HNM 1003, 48 h, read-out: GI
Summary of the method: (§1)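 Fungi were grown on PDA plates for 6−8 days at 30 °C, then the mycelia were moved into PD medium and filtered through cotton to give a spore suspension. Each well held PD medium, sample from a 10 mg/mL DMSO stock at about 0.6 mM, and spores (1 × 10^6 CFU). DMSO served as the negative control. OD600 was read at 0 and 48 h at 28 °C and percent growth inhibition calculated.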

[4] = biological target: Indoleamine 2,3-dioxygenase 1 (Homo sapiens, UniProt P14902); test: Inhibition of recombinant human IDO1 expressed in Escherichia coli […] preincubated for 15 mins followed by substrate addition and measured after 60 mins
[5] = biological target: T2, Tyrosine-protein phosphatase non-receptor type 11 (Homo sapiens, UniProt Q06124); test: (§2) Inhibition of recombinant human SHP2 expressed in Escherichia coli […] preincubated for 15 mins followed by substrate addition and measured after 60 mins
T2 sequence (Q06124 whole entry): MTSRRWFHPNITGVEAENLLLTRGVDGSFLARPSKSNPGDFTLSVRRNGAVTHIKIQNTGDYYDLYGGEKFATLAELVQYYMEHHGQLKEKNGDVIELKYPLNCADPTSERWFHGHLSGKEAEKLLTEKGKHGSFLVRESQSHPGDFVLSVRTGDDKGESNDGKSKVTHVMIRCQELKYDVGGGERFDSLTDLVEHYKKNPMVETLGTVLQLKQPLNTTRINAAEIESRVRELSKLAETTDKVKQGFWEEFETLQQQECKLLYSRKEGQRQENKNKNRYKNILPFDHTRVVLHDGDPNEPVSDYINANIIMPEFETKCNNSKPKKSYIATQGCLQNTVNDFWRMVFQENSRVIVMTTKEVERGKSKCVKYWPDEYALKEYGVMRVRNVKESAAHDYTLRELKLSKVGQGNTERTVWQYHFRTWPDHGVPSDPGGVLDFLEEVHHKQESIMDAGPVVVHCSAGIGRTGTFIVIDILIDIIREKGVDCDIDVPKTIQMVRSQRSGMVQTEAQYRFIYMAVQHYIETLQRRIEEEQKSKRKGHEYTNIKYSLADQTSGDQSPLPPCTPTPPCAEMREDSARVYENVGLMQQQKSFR
Summary of the method: (§3)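 Recombinant human phosphatases were expressed in E. coli and purified. Enzyme and compound were preincubated for 15 min at room temperature in pH 6.5 buffer (50 mM HEPES, 100 mM NaCl, 1 mM EDTA, 1 mM DTT). Buffer containing 50 mM pNPP was then added and the mix incubated for 60 min at 37 °C. Product p-nitrophenol was read at 405 nm. Assays were run in triplicate and IC50 derived.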

[6] = biological target: T3, Tyrosine-protein phosphatase non-receptor type 2 (Homo sapiens, UniProt P17706); test: (§4) Inhibition of recombinant human TCPTP expressed in Escherichia coli […] preincubated for 15 mins followed by substrate addition and measured after 60 mins; summary of the method: as §3
T3 sequence (P17706 whole entry): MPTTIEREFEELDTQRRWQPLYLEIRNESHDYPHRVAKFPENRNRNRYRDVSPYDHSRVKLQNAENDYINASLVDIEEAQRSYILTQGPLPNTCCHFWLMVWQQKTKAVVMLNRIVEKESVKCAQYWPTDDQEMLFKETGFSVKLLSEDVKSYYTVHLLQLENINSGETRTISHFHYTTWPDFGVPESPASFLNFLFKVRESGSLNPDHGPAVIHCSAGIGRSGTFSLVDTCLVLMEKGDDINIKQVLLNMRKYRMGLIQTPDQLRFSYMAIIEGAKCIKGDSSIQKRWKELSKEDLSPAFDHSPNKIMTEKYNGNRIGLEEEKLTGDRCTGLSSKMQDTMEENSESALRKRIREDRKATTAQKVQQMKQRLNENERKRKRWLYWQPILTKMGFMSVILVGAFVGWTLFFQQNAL

Fusarium oxysporum = test: Antifungal activity against Fusarium oxysporum HNM 1003 assessed as growth inhibition at 0.6 mM measured after 48 hrs by microbroth dilution method; format: functional; conditions: HNM 1003, 48 h, read-out: GI; summary of the method: as §1
Curvularia australiensis = test: Antifungal activity against Curvularia australiensis BY01 assessed as growth inhibition at 0.6 mM measured after 48 hrs by microbroth dilution method; format: functional; conditions: BY01, 48 h, read-out: GI; summary of the method: as §1
[7] = biological target: T4, Tyrosine-protein phosphatase non-receptor type 1 (Homo sapiens, UniProt P18031); test: (§5) Inhibition of recombinant human PTP1B expressed in Escherichia coli […] preincubated for 15 mins followed by substrate addition and measured after 60 mins; summary of the method: as §3
T4 sequence (P18031 whole entry): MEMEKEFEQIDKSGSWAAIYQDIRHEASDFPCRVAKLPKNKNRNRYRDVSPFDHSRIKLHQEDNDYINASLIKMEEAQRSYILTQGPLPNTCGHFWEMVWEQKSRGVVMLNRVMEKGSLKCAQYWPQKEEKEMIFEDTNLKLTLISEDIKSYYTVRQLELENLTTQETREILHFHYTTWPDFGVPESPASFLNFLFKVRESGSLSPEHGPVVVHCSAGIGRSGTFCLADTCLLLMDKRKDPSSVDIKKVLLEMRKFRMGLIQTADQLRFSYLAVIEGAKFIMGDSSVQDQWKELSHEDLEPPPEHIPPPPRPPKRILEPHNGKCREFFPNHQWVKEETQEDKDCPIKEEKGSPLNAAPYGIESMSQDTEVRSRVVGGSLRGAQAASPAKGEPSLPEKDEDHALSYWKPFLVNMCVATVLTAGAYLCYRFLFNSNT

[8] = biological target: T5, Tyrosine-protein phosphatase non-receptor type 9 (Homo sapiens, UniProt P43378); test: (§6) Inhibition of recombinant human MEG2 expressed in Escherichia coli […] preincubated for 15 mins followed by substrate addition and measured after 60 mins; summary of the method: as §3
T5 sequence (P43378 whole entry): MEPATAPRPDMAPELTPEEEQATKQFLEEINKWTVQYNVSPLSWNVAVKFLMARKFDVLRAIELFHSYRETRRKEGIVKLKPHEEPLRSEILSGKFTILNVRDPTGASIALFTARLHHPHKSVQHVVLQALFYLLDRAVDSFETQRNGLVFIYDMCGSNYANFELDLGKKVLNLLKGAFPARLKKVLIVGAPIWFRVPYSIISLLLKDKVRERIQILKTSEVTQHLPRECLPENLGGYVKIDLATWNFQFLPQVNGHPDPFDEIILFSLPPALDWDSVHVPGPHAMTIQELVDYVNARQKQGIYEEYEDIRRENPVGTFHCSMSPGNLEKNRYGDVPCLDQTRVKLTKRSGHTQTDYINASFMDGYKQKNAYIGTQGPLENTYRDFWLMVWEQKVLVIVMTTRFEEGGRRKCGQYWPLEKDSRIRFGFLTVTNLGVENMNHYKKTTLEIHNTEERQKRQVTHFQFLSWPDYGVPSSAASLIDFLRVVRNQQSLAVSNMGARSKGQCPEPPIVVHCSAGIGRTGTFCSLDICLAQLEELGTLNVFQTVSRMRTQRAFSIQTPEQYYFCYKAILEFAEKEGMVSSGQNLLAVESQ

[9] = biological target: Tyrosine-protein phosphatase non-receptor type 6 (Homo sapiens, UniProt P29350); test: Inhibition of recombinant human SHP1 expressed in Escherichia coli […] preincubated for 15 mins followed by substrate addition and measured after 60 mins; summary of the method: as §3
[10] = biological target: T6, Tyrosine-protein phosphatase non-receptor type 11 (Homo sapiens) (UniProt Q06124); test: as §2; summary of the method: as §3
T6 sequence (whole entry): T2 sequence (Q06124 whole entry)

[11] = biological target: T7, Tyrosine-protein phosphatase non-receptor type 2 (Homo sapiens) (UniProt P17706); test: as §4; summary of the method: as §3
T7 sequence (whole entry): T3 sequence (P17706 whole entry)

[12] = biological target: T8, Tyrosine-protein phosphatase non-receptor type 1 (Homo sapiens) (UniProt P18031); test: as §5; summary of the method: as §3
T8 sequence (whole entry): T4 sequence (P18031 whole entry)

[13] = biological target: T9, Tyrosine-protein phosphatase non-receptor type 9 (Homo sapiens) (UniProt P43378); test: as §6; summary of the method: as §3
T9 sequence (whole entry): T5 sequence (P43378 whole entry)

Sequence of Tyrosine-protein phosphatase non-receptor type 6 (P29350 whole entry): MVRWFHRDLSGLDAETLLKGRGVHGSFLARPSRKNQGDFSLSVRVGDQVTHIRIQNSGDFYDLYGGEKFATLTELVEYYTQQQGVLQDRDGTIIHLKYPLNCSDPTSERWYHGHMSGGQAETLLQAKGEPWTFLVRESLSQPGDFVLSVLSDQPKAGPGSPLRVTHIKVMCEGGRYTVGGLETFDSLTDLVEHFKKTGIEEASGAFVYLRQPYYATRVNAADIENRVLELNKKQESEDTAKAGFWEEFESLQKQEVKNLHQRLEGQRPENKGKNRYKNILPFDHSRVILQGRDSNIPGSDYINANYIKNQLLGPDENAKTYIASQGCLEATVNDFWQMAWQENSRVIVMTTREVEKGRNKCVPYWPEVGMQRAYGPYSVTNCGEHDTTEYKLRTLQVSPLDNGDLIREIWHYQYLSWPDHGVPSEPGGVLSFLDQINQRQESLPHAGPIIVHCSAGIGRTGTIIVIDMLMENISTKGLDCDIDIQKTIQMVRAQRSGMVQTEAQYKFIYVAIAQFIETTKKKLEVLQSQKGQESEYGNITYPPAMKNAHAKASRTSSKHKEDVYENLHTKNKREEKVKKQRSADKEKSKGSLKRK

Row | Compound | inhibition [1] | inhibition of growth at 600 µM (Pyricularia oryzae) [%] | EC50 [2] [µM] | inhibition of growth at 600 µM [3] [%] | IC50 [4] [µM] | IC50 [5] [µM] | IC50 [6] [µM] | inhibition of growth at 600 µM (Fusarium oxysporum) [%] | inhibition of growth at 600 µM (Curvularia australiensis) [%] | IC50 [7] [µM] | IC50 [8] [µM] | IC50 [9] [µM] | inhibition [4] | inhibition [10] | inhibition [11] | inhibition [12] | inhibition [13] | inhibition [9]
1 | C[C@@H]1C(=O)N[C@](O)(Cc2ccccc2)c2nc3c(c(=O)n21)C=CC=CO3 | inactive | < 50 | 47 | < 50 | 14 to 87 | 14 to 87 | 14 to 87 | < 50 | < 50 | 14 to 87 | 14 to 87 | 14 to 87 |  |  |  |  |  | 
2 | C[C@@H]1C(=O)N[C@@](O)(Cc2ccccc2)c2nc3c(c(=O)n21)C=CC=CO3 | inactive | < 50 | 16 | < 50 |  |  |  | < 50 | < 50 |  |  |  | inactive | inactive | inactive | inactive | inactive | inactive
3 | C[C@@H]1C(=O)N[C@](O)(Cc2ccccc2)c2nc3c(O)cccc3c(=O)n21 | inactive | < 50 | 5.3 | < 50 |  |  |  | < 50 | < 50 |  |  |  | inactive | inactive | inactive | inactive | inactive | inactive
4 | CO[C@]1(Cc2ccccc2)NC(=O)[C@@H](C)n2c1nc1c(c2=O)C=CC=CO1 | inactive | < 50 | 15 | < 50 |  |  |  | < 50 | < 50 |  |  |  | inactive | inactive | inactive | inactive | inactive | inactive
5 | CO[C@@]1(Cc2ccccc2)NC(=O)[C@@H](C)n2c1nc1c(c2=O)C=CC=CO1 | inactive | < 50 | 15 | < 50 |  |  |  | < 50 | < 50 |  |  |  | inactive | inactive | inactive | inactive | inactive | inactive
